# Screening data from PubChem.
# Most compounds without a hit are left out; they make up all but 1.6% or so of the library.
# STEP block – STEP (human) phosphatase inhibition | recombinant STEP, OMFP fluorogenic substrate, fluorescence | AID 588621 | inhibition, % at 20 µM | actives 0.25% (n = 360,000) | P54829;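 active = inhibition at 20 µM, scaled per plate between control wells, above about 37%, limit read from the data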;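 also: 0% = DMSO with enzyme and substrate and 100% = substrate only without enzyme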
# Target sequence (P54829 whole entry, looked up): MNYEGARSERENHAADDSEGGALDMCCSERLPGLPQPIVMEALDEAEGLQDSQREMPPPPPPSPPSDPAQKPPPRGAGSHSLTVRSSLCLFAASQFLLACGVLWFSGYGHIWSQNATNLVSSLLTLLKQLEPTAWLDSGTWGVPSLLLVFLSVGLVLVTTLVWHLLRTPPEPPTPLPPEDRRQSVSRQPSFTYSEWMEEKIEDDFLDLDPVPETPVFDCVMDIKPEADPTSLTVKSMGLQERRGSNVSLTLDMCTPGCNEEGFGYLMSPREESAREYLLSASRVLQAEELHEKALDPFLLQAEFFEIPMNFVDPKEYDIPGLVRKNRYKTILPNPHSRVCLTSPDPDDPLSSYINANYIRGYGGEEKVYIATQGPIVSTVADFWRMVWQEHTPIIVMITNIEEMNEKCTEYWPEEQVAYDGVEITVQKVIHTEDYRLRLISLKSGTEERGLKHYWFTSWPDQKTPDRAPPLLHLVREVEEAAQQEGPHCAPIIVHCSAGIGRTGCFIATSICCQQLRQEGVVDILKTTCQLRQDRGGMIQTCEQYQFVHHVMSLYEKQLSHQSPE
#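 Material: STEP (striatal-enriched tyrosine phosphatase) enzyme, cell-free | Medium: 50 mM Bis-Tris pH 6.0 with 2.5 mM DTT and 0.005% Tween 20 | Read-out: Percent inhibition scaled to no-enzyme and uninhibited-enzyme controls, plate-pattern corrected | Signal: Fluorescence read at 480 nm ex / 540 nm em | Times: 20 min reaction, room temperature, in the dark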
# Scp-1 inhibitor – Scp-1 (human) phosphatase inhibition. Q9GZU7. inhibition, % at 20 µM. actives 0.88% (n = 340,000). Recombinant Scp1, phosphopeptide, malachite green phosphate absorbance;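 active = inhibition above about 50% at 20 µM, limit read from the data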;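 also: plate controls were DMSO wells with enzyme for no effect and wells lacking enzyme for full effect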
#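 System: SCP-1 catalytic domain; Reagent: Phospho 17-mer peptide substrate; Doses: one concentration, 20 µM, with 1.0% DMSO; Incubation: 45 min room-temperature reaction, 5 min colour, 30 min stabiliser; Signal: Phosphate-binding colour reagent, absorbance read at 630 nm.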
# F508del corr – CFTR F508del correction in bronchial cells. actives 0.36% (n = 350,000). activity (quench increase), % at 7.58 µM. CFBE cells, YFP halide quenching; stimulated with forskolin plus potentiator P3; % fluorescence drop versus neutral controls;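 active = mean added fluorescence quench of at least 8% versus neutral control, with both replicates also reaching 8%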;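 also: cells transiently co-express mutant CFTR-F508del with the halide-sensitive YFP; corrector assay measuring rescue of mutant channel to the surface after 24 h compound exposure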
# SUMO1 PPI mod – SUMO1-SIM interaction modulation. inhibition, % at 20 µM. SUMO1 binding to a labelled peptide, TR-FRET, 1 h. actives 0.33% (n = 360,000). P63165; in the data active = inhibition above about 37%
# DNMT1 block – DNMT1 (human) enzyme inhibition. P26358. inhibition (reported as % activation of signal), % at 10 µM. actives 0.83% (n = 360,000). DNMT1 molecular beacon, Hinp1I cleavage, fluorescence; in the data active = inhibition above about 50%
# LMPTP block – LMPTP (human) inhibition. P24666. recombinant LMPTP-A, OMFP fluorogenic substrate, fluorescence intensity. inhibition, % at 20 µM. actives 0.22% (n = 360,000). AID 651560;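 active = compounds that cut the enzyme signal by at least half of the control window in the single-dose screen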;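 also: plate controls were DMSO wells with enzyme plus substrate for no effect and substrate without enzyme for full effect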
#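 Test system – LMPTP-A enzyme · Amount – LMPTP-A at 0.625 nM final in the reaction · Buffer or medium – Bis-Tris pH 6.0, DTT, detergent · Reagent – OMFP 400 µM · Doses – single 20 µM dose · Schedule – reaction 50 min, room temperature, dark · Detection – fluorescence intensity of OMFP turnover product · Evaluation – percent inhibition versus substrate-only and uninhibited controls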
# Starred values were filed as active, the others as inactive; . = no result given.
SMILES,STEP block,Scp-1 inhibitor,F508del corr,SUMO1 PPI mod,DNMT1 block,LMPTP block
O=Cc1cc(N=Nc2cccc(C(=O)O)c2)ccc1O,1,-2,1,-14,3,-2
CCc1ccc(C=C2SC(=S)N(CCCC(=O)Nc3ccc(C(=O)O)cc3)C2=O)cc1,1,.,4,-13,2,59*
Cc1ccc(-c2nn(C)c(=O)c3ccccc23)cc1S(=O)(=O)NCCN1CCOCC1,1,15,.,1,7,0
Cc1cc(C)c2c(c1)NC(C(=O)O)C1CC=CC21 (stereo unspecified),36,72*,2,42*,76*,43
CC(C)c1nc(SCC(=O)Nc2ccc(C(=O)O)cc2)c2c3c(sc2n1)CCCC3,1,17,5,32,1,53*
COc1cc(OC)cc(-c2cc3ccc(OC)cc3cn2)c1,-2,4,10*,-27,0,2
CC(C)S(=O)(=O)c1csc(C(=O)Nc2ccc(F)cc2)c1N,-2,92*,1,3,1,-2
COc1ccc(OC)c(Nc2c3c(nc4ccccc24)CCC3)c1,-2,-2,6,8,-4,21
CC(OC(=O)/C(C#N)=C/c1ccc(N(C)C)cc1)C(=O)NCc1ccco1 (stereo unspecified),-2,.,0,-6,61*,2
COc1ccc2c(c1)c(CC(=O)OCC(=O)O)c(C)n2C(=O)c1ccc(Cl)cc1,0,-20,8.5*,11,0,-1
CCn1cc(C(=O)O)c(=O)c2cc(F)c(N3CCN(C(=S)Nc4ccc(OC)cc4)CC3)cc21,-2,-12,0,-2,6,59*
C[C@H]1CCCCO[C@@H](CN(C)C(=O)Nc2ccc(C(F)(F)F)cc2)[C@@H](C)CN([C@@H](C)CO)C(=O)c2cc(NC(=O)Nc3ccc4c(c3)OCO4)ccc2O1,.,.,8.1*,.,.,.
Nc1nonc1-n1nnc(C(=O)N/N=C/c2cc(Cl)ccc2O)c1CN1CCCCCC1,0,.,3,7,50*,0
O=C(C[C@H]1CC[C@H](NC(=O)CN2CCOCC2)[C@@H](CO)O1)NCc1cccc(F)c1,.,.,-2,.,.,.
CC(C)CC1Nc2ncnc(N3CCN(c4ccccn4)CC3)c2N(Cc2ccc(Br)cc2)C1=O (stereo unspecified),0,1,8.3*,3,-3,2
C[C@H](CO)N1C[C@H](C)[C@H](CN(C)C(=O)Nc2ccc(C(F)(F)F)cc2)Oc2ccc(N(C)C)cc2C1=O,.,.,4,.,.,.
COc1ccc(C2(C)NC(=O)N(CC(=O)Nc3ccc4[nH]c(=O)[nH]c4c3)C2=O)cc1 (stereo unspecified),0,1,6,4,-2,0
O=S(=O)(Nc1ccc(F)cc1Cl)c1ccc(-c2cnc(C3CC3)o2)cc1,1,-11,14*,6,1,2
O=C(c1ccccc1F)N1CC(=O)N2[C@H](CO)[C@H](c3ccc(-c4ccccc4)cc3)[C@@H]2C1,.,.,1,.,.,.
Cc1noc(C)c1NC(=O)N(C)C[C@H]1Oc2ccc(NC(=O)CCC(F)(F)F)cc2C(=O)N([C@H](C)CO)C[C@H]1C,.,.,1,.,.,.
Cc1cccc(OCC(=O)NNC(=O)CSc2ncc(C#N)c(N)n2)c1,-1,-5,.,15,-5,0
Cc1ccc(S(=O)(=O)N[C@H]2CC[C@H](CC(=O)NCc3ccncn3)O[C@H]2CO)cc1,.,.,1,.,.,.
COCCCN=C1NN=C(c2cc(C)n(Cc3ccccc3Cl)c2C)CS1,3,15,9.1*,2,-17,2
CN1/C(=C\C=C2/SC(=S)NC2=O)C(C)(C)c2ccccc21,-61,-6,25*,-46,3,14
Cc1ccc(S(=O)(=O)/N=C2\C=C(Nc3cccc(C(=O)O)c3)C(=O)c3ccccc32)cc1,3,-7,-4,39,60*,8
COC(=O)C[C@H]1CC[C@H]2[C@H](COc3ccc(NC(=O)c4cscn4)cc3C(=O)N2C)O1,.,.,-4,.,.,.
